From ChEMBL document CHEMBL1250448, “Inhibitor hijacking of Akt activation” (Nat Chem Biol, 2009)
pIC50: −log10 of the molar value. Active and inactive are the calls of the source. The rule behind the calls is not given here.

Tests used:
[1] = target: Ephrin type-A receptor 3 (Homo sapiens) (UniProt P29320); assay: Inhibition of EPHA3 at 1 uM in presence of 10 uM ATP by Select Screen kinase assay relative to untreated control
In short: (§1)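 Part of a 220-kinase panel of purified kinases, each tested with compound at 1 μM. Percent inhibition was measured in the Invitrogen SelectScreen profiling assay.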

[2] = target: Mitogen-activated protein kinase kinase kinase kinase 4 (Homo sapiens) (UniProt O95819); assay: Inhibition of MAP4K4 at 1 uM in presence of 10 uM ATP by Select Screen kinase assay relative to untreated control
[3] = target: Ribosomal protein S6 kinase beta-1 (Homo sapiens, UniProt P23443); assay: Inhibition of S6K1
[4] = target: Serine/threonine-protein kinase MRCK beta (Homo sapiens) (UniProt Q9Y5S2); assay: Inhibition of CDC42 binding protein beta at 1 uM in presence of 10 uM ATP by Select Screen kinase assay relative to untreated control
In short: (§2)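 Single-point screen at 1 μM against a panel of 220 purified kinases, run by Invitrogen staff as a SelectScreen profiling service. Read-out is percent inhibition of kinase activity.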

[5] = target: Aurora kinase B (Homo sapiens) (UniProt Q96GD4); assay: Inhibition of AURKB at 1 uM in presence of 10 uM ATP by Select Screen kinase assay relative to untreated control
Aurora kinase B (Homo sapiens), sequence (Q96GD4 whole entry, looked up): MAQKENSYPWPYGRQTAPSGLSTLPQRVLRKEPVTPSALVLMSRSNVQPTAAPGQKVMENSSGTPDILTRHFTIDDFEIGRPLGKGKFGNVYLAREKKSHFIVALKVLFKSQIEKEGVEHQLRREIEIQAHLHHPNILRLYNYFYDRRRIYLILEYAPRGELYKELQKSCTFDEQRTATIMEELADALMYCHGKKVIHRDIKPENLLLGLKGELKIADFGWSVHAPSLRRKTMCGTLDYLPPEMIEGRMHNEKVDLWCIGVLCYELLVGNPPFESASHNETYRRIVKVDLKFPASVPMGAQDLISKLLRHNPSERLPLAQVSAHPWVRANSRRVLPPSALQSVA

[6] = tested on: Tyrosine-protein kinase ABL1 (Homo sapiens), P00519 [Y253F]; assay: Inhibition of ABL1 Y253F mutant at 1 uM in presence of 10 uM ATP by Select Screen kinase assay relative to untreated control; in short: as §2
[7] = target: Serine/threonine-protein kinase BRSK1 (Homo sapiens) (UniProt Q8TDC3); assay: Inhibition of BRSK1 at 1 uM in presence of 10 uM ATP by Select Screen kinase assay relative to untreated control; in short: as §2
[8] = target: Glycogen synthase kinase-3 beta (Homo sapiens) (UniProt P49841); assay: Inhibition of GSK3B at 1 uM in presence of 10 uM ATP by Select Screen kinase assay relative to untreated control; in short: as §1
Glycogen synthase kinase-3 beta (Homo sapiens), sequence (P49841 whole entry, looked up): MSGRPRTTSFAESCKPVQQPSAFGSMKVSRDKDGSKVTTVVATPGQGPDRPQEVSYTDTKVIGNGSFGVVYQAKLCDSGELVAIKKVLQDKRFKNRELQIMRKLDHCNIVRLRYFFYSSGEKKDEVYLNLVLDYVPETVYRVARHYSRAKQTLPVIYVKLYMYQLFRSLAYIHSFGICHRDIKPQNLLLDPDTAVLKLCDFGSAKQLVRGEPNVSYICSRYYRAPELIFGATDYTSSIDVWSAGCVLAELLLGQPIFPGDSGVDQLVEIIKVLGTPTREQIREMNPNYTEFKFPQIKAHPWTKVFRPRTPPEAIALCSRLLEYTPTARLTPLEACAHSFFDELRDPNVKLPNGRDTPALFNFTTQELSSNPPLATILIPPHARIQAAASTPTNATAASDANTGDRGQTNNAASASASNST

[9] = target: RAC-alpha serine/threonine-protein kinase (Rattus norvegicus) (UniProt P47196); assay: Induction AKT1 Ser473 hyperphosphorylation in insulin-induced rat L6 cells after 20 mins before insulin stimulation by immunoblotting; format: cell-based
[10] = target: Serine/threonine-protein kinase MARK1 (Homo sapiens) (UniProt Q9P0L2); assay: Inhibition of MARK1 at 1 uM in presence of 10 uM ATP by Select Screen kinase assay relative to untreated control
Serine/threonine-protein kinase MARK1 (Homo sapiens), sequence (Q9P0L2 whole entry, looked up): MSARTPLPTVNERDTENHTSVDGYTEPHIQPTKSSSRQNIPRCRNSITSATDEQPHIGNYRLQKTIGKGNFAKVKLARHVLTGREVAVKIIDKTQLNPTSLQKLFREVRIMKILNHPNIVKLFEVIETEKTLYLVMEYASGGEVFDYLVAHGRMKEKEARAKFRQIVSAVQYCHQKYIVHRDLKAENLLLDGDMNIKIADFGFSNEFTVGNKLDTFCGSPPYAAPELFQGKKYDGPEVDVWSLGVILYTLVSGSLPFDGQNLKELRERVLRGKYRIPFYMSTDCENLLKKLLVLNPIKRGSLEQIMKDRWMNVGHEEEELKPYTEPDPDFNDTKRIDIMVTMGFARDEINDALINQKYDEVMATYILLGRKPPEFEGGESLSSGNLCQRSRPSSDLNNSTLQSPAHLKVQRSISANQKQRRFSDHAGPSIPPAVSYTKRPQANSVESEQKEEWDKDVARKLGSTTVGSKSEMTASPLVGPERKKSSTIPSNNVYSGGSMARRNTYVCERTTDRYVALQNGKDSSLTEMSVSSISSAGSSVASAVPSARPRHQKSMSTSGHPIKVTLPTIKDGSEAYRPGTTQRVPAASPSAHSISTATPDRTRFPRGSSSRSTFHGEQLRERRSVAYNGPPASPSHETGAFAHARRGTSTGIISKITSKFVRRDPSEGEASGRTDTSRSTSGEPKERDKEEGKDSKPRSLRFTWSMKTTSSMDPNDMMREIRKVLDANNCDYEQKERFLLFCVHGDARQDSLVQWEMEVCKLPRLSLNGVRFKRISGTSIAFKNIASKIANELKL

[11] = target: Mitogen-activated protein kinase kinase kinase kinase 2 (Homo sapiens) (UniProt Q12851); assay: Inhibition of MAP4K2 at 1 uM in presence of 10 uM ATP by Select Screen kinase assay relative to untreated control
Mitogen-activated protein kinase kinase kinase kinase 2 (Homo sapiens), sequence (Q12851 whole entry): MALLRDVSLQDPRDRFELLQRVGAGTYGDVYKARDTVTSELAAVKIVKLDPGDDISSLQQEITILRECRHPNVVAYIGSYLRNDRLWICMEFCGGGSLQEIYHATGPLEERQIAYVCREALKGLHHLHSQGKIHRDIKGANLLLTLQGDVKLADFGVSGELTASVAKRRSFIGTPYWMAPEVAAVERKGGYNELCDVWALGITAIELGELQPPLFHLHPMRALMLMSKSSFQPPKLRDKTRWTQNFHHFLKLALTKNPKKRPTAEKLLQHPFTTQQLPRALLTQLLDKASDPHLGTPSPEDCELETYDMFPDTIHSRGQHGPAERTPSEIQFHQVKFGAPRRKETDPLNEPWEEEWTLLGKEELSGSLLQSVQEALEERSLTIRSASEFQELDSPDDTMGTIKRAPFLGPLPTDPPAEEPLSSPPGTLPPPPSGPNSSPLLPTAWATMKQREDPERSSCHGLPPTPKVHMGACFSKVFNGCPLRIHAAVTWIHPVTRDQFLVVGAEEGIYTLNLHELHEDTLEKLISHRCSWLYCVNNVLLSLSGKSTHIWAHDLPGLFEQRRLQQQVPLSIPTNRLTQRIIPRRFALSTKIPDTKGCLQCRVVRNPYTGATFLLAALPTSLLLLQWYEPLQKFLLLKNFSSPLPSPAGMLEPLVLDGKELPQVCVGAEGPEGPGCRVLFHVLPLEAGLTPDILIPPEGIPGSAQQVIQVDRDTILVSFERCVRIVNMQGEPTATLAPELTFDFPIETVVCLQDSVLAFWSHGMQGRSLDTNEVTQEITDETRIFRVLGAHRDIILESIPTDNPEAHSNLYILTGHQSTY

[12] = target: Rho-associated protein kinase 1 (Homo sapiens) (UniProt Q13464); assay: Inhibition of ROCK1 at 1 uM in presence of 10 uM ATP by Select Screen kinase assay relative to untreated control
[13] = target: RAC-alpha serine/threonine-protein kinase (Homo sapiens, UniProt P31749); assay: Inhibition of AKT1
RAC-alpha serine/threonine-protein kinase, sequence (P31749 whole entry): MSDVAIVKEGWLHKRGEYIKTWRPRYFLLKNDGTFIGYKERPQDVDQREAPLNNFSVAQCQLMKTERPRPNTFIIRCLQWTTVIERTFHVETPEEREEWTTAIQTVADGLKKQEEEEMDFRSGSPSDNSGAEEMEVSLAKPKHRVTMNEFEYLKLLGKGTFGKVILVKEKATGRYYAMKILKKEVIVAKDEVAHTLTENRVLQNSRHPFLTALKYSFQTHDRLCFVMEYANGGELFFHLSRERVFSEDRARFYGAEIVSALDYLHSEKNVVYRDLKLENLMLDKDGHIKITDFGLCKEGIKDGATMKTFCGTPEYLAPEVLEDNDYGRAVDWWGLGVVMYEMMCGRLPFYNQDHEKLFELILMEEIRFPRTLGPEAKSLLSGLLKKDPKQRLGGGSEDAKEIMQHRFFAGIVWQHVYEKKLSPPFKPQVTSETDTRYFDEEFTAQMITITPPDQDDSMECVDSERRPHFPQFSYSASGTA

MiaPaCa2 [14] = assay: Induction of myristoylated AKT2 M225G and kinase dead D289A mutant Ser473 hyperphosphorylation expressed in MiaPaCa2 cells at 2.5 uM after 30 mins by immunoblotting; format: cell-based
HEK-293T [15] = assay: Induction myristoylated AKT2 M225G mutant Thr308 hyperphosphorylation expressed in HEK293T cells at 2.5 uM after 30 mins pretreated with PDK1 inhibitor BX-795 for 10 mins before compound addition by immunoblotting; format: cell-based
[16] = tested on: RAC-alpha serine/threonine-protein kinase (Homo sapiens), P31749 [M227G,D292A]; assay: Induction of myristoylated AKT1 M227G and kinase dead D292A mutant Ser473 hyperphosphorylation expressed in PC3 cells at 2.5 uM after 30 mins by immunoblotting; format: cell-based; settings: PC-3
RAC-alpha serine/threonine-protein kinase (Homo sapiens), P31749 [M227G,D292A], sequence (P31749 whole entry M227G/D292A): as the sequence (P31749 whole entry) above, with M227G, D292A counted along it

[17] = tested on: RAC-alpha serine/threonine-protein kinase (Homo sapiens), P31749 [M227G]; assay: Induction of myristoylated AKT1 M227G Thr308 hyperphosphorylation expressed in PC3 cells at 2.5 uM after 30 mins by immunoblotting; format: cell-based; settings: PC-3
RAC-alpha serine/threonine-protein kinase (Homo sapiens), P31749 [M227G], sequence (P31749 whole entry M227G): as the sequence (P31749 whole entry) above, with M227G counted along it

[18] = tested on: RAC-alpha serine/threonine-protein kinase (Homo sapiens), P31749 [M227G]; assay: Induction of AKT1 M227G Thr308 hyperphosphorylation expressed in HEK293 cells at 2.5 uM after 30 mins pretreated with allosteric AKT inhibitor Akti-1,2 10 mins before compound addition by immunoblotting
HEK-293T [19] = assay: Induction myristoylated AKT2 M225G mutant Ser473 hyperphosphorylation expressed in HEK293T cells at 2.5 uM after 30 mins pretreated with mTOR kinase inhibitor PP242 for 10 mins before compound addition by immunoblotting; format: cell-based
[20] = tested on: RAC-alpha serine/threonine-protein kinase (Homo sapiens), P31749 [M227G]; assay: Induction of flag tagged AKT1 M227G Ser473 hyperphosphorylation expressed in HEK293 cells at 2.5 uM after 30 mins by immunoblotting; format: cell-based
MiaPaCa2 [21] = assay: Induction of myristoylated AKT2 M225G mutant Ser473 hyperphosphorylation expressed in MiaPaCa2 cells at 2.5 uM after 30 mins by immunoblotting; format: cell-based
[22] = tested on: RAC-alpha serine/threonine-protein kinase (Homo sapiens), P31749 [M227G]; assay: Induction of myristoylated AKT1 M227G mutant Ser473 hyperphosphorylation expressed in HEK293T cells at 2.5 uM after 30 mins by immunoblotting; format: cell-based; settings: HEK-293T
[23] = tested on: RAC-alpha serine/threonine-protein kinase (Homo sapiens), P31749 [M227G,D292A]; assay: Induction of myristoylated AKT1 M227G and kinase dead D292A mutant Thr308 hyperphosphorylation expressed in PC3 cells at 2.5 uM after 30 mins by immunoblotting; format: cell-based; settings: PC-3
[24] = tested on: RAC-alpha serine/threonine-protein kinase (Homo sapiens), P31749 [M227G,D292A]; assay: Induction of myristoylated AKT1 M227G and kinase dead D292A mutant Thr308 hyperphosphorylation expressed in MCF7 cells at 2.5 uM after 30 mins by immunoblotting; format: cell-based
HEK-293T [25] = assay: Induction of myristoylated AKT2 M225G and kinase dead D289A mutant Thr308 hyperphosphorylation expressed in HEK293T cells at 2.5 uM after 30 mins by immunoblotting; format: cell-based
[26] = tested on: RAC-alpha serine/threonine-protein kinase (Homo sapiens), P31749 [M227G]; assay: Induction of myristoylated AKT1 M227G mutant Thr308 hyperphosphorylation expressed in HEK293T cells at 2.5 uM after 30 mins pretreated with mTOR kinase inhibitor PP242 for 10 mins before compound addition by immunoblotting; format: cell-based; settings: HEK-293T
[27] = tested on: RAC-alpha serine/threonine-protein kinase (Homo sapiens), P31749 [M227G,D292A]; assay: Induction of myristoylated AKT1 M227G and kinase dead D292A mutant Ser473 hyperphosphorylation expressed in MCF7 cells at 2.5 uM after 30 mins by immunoblotting; format: cell-based
[28] = tested on: RAC-alpha serine/threonine-protein kinase (Homo sapiens), P31749 [M227G,R25C]; assay: Induction of myristoylated AKT1 M227G and R25C mutant Ser473 hyperphosphorylation expressed in HEK293T cells at 2.5 uM after 30 mins by immunoblotting; format: cell-based; settings: HEK-293T
[29] = tested on: RAC-alpha serine/threonine-protein kinase (Homo sapiens), P31749 [M227G]; assay: Induction of myristoylated AKT1 M227G mutant Thr308 hyperphosphorylation expressed in HEK293 cells at 2.5 uM after 30 mins by immunoblotting; settings: HEK-293

Ephrin type-A receptor 3 (Homo sapiens), sequence (P29320 whole entry): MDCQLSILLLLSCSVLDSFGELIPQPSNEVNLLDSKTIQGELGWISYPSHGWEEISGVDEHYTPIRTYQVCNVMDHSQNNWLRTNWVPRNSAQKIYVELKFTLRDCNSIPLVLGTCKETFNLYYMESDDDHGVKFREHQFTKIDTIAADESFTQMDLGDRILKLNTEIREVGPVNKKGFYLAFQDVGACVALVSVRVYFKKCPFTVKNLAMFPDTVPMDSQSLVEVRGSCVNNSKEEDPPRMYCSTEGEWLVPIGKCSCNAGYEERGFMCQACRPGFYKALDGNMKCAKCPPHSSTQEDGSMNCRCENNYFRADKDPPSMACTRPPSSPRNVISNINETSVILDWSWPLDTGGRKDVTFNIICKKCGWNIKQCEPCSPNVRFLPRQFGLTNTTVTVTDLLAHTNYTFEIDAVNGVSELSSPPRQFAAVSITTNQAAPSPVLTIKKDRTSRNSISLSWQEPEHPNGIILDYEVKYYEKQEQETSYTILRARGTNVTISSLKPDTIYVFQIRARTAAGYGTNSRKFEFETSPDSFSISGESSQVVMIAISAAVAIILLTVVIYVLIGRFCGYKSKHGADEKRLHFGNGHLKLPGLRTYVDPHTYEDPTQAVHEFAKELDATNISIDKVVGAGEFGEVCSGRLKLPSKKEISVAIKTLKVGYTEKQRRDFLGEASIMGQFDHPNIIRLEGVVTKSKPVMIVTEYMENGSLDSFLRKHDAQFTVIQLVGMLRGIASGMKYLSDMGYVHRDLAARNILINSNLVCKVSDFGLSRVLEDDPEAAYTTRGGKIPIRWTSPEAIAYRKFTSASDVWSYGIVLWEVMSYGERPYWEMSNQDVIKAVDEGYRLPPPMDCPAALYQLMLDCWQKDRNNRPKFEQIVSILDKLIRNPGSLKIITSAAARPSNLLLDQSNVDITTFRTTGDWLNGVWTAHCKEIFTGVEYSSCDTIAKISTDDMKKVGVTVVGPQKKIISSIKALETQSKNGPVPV

SMILES	inhibition [1]	inhibition [2]	inhibition [4]	inhibition [5]	inhibition [6]	inhibition [7]	inhibition [8]	inhibition [10]	inhibition [11]	inhibition [12]	further results
COc1ccccc1N1CCN(c2ncnc3[nH]nc(Br)c23)CC1	14%	73%	3%	20%	12%	29%	67%	23%	18%	-2%	pIC50 [3]: 8.04; Activity [9]: inactive; pIC50 [13]: 4.66
CCCc1cc(-c2cncc(OC[C@@H](N)Cc3c[nH]c4ccccc34)c2)cc2c(C)n[nH]c12	–	–	–	–	–	–	–	–	–	–	Activity (MiaPaCa2 [14]): Active; Activity (HEK-293T [15]): inactive; Activity [16]: Active; Activity [17]: Active; Activity [18]: inactive; Activity (HEK-293T [19]): inactive; Activity [20]: Active; Activity (MiaPaCa2 [21]): Active; Activity [22]: Active; Activity [23]: Active; Activity [24]: Active; Activity (HEK-293T [25]): Active; Activity [26]: Active; Activity [27]: Active; Activity [28]: inactive; Activity [29]: Active
O=C(NCCCNc1nc(Nc2cccc(NC(=O)N3CCCC3)c2)ncc1I)c1cccs1	13%	39%	14%	103%	36%	75%	69%	95%	97%	48%	–
